Sampled rows, rich in hits. Any-hit rate of the full collection: about 2.2%.
MT1-MMP act inh: inhibitors of human MT1-MMP activation. P50281. HT1080 RFP-PRO-GFP cells, GFP/RFP ratio fluorescence, overnight; percent of plate control window, DMSO zero. GFP/RFP ratio change, % at 20 µM. 0.061% of 360,000 active. AID 651647;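 active = GFP/RFP ratio change of at least 30% with cell ATP level not reduced by more than half and red fluorescence within 50% of control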
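Assay system: HT1080 cells carrying an RFP-PRO-GFP reporter | Dosing: Single dose of 20 µM compound, 1% DMSO final | Incubation: Cells overnight before dosing, compound overnight, 37 °C, 5% CO2 | Evaluation: GFP/RFP fluorescence ratio | Control set: DMSO and RFP-L50D-GFP cell wells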
proKLK7 act: activators of human kallikrein-7 zymogen. P49862. 0.9% of 370,000 active. activation, % at 7 µM. purified proKLK7, EDANS-DABCYL substrate fluorescence; 100% is mature enzyme control, 0% vehicle;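 active = activation above the mean of all tested compounds plus 3 SD, computed per campaign excluding outliers beyond control limits, cut at about 13% in these data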
Target sequence (P49862 whole entry, looked up): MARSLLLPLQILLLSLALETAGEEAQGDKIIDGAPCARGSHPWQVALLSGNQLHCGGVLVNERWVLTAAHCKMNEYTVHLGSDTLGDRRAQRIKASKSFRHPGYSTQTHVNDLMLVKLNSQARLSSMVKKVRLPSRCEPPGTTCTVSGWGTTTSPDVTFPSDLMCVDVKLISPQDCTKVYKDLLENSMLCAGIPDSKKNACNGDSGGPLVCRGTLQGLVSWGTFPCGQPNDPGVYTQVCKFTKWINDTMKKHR
SKN-1 block: inhibitors of C. elegans SKN-1 | 0.49% of 360,000 active | inhibition, % at 21.8 µM | C. elegans VP596 Pgst-4::GFP/RFP ratio, acrylamide-induced, 24 h | AID 624304;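 active = interference check ratio from 0.5 to 1.5 plus GFP to RFP signal ratio inhibition reaching or exceeding a fixed threshold, cut at about 30% in these data, passing the limit was not always enough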
Tn6 DDE FP: DD(E)-Tn6 binding inhibition, primary FP screen; Fibrin DD(E) TRITC-Tn6 fluorescence polarization displacement; 0.21% of 370,000 active; P02675; inhibition, % at 8.3 µM;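 active = inhibition above a per-campaign cutoff: mean of compounds within control limits plus 3 SD, cut at about 15% in these data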;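 note: 0% = median of all compound wells on the plate and 100% = blocking peptide control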
Neddyl block: blocks human cullin neddylation; P61081+Q13564; TR-FRET cullin neddylation, biochemical; calls only at 25 µM; 0.58% of 360,000 active; AID 651699; in the data active = inhibition above about 36%
Tn7 DDE FP: disrupts Tn7 cyclic peptide binding to fibrin D-Dimer-E complex; 0.13% of 370,000 active; P02675; inhibition, % at 8.3 µM; FP displacement of FITC-Tn7 peptide from fibrin DD(E); 0% = median of compound wells per plate; AID 720508;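 active = inhibition above the mean of compounds falling within the control limits plus 3 SD of them, cut at about 14% in these data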;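 note: 0% = plate median of compound wells and 100% = 10 µM Aha-Tn7 peptide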
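assay system = human clot-derived fibrin DD(E) complex | quantity = Fibrin-DD(E) at 2 µM final | timing = 10 min preincubation, 3 h with tracer, room temperature | signal = fluorescence polarization | measure = percent inhibition | benchmarks = high control wells with 10 µM unlabelled Aha-Tn7 peptide (full inhibition) | replicates = singlicate testing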
Neddyl inh conf: cullin neddylation inhibition, confirmation. AID 652217. 13% of 1,800 active. calls only at 25 µM. shares compounds with Neddyl block. TR-FRET cullin neddylation biochemical assay; in the data active = inhibition above about 40%;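 note: neddylation substrate is the cullin 1 ring ligase complex with SKP2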
* = called active by the depositor; i = inactive; x = not tested or not shown; + = active, no number.

SMILES	MT1-MMP act inh	proKLK7 act	SKN-1 block	Tn6 DDE FP	Neddyl block	Tn7 DDE FP	Neddyl inh conf
CC(C)(C)C1CCC(OC(=O)c2cncc(Br)c2)CC1 (stereo unspecified)	0.9	-0.2	3.6	-3.6	i	3.3	x
O=S(=O)(Nc1cccc(-c2cn3ccsc3n2)c1)c1ccc(F)cc1	-0.1	0.3	7.8	2.0	i	11.5	x
Cc1ccc(CNC(=O)CSc2nnc(CNC(=O)c3ccc(F)cc3)o2)cc1	-4.0	0.4	2.9	-1.5	i	3.5	x
Cc1cc2cc(CNC(=O)c3cccc([N+](=O)[O-])c3)ccc2[nH]1	8.0	0.3	21.4	-1.7	i	0.6	x
COC(=O)C1CSC(C(=O)OC)N1C(=O)Nc1ccc(Cl)cc1 (stereo unspecified)	0.4	-0.8	1.0	2.4	i	2.0	x
Brc1ccc(-c2ccc(/C=N/Nc3nc(N4CCOCC4)nc(N4CCOCC4)n3)o2)cc1	-5.7	-1.0	2.3	10.2	+	1.7	i
CCCCn1c2nc3ccccc3nc2c2c(=O)n(CCC(C)C)cnc21	2.3	-0.4	3.2	0.0	i	-4.6	x
CCOc1ccc(-c2cc(C(=O)N/N=C(\C)c3cccnc3)c3ccccc3n2)c(OCC)c1	4.8	0.7	-0.6	-6.5	+	-5.8	i
CC1(C)Cc2[nH]c(=O)c(C#N)cc2CS1	-0.3	-3.2	-7.7	5.8	i	3.0	x
Cc1cccc(NC(=O)c2cc(-c3cc(C)ccc3O)n[nH]2)c1	14.1	-1.0	-5.9	-1.4	i	3.7	x
CCOC(=O)Nc1c(C(=O)OC)[nH]c2cccc(OC)c12	0.9	3.8	4.3	0.5	+	-0.5	i
Cc1cc(Cl)ccc1NC(=O)C(=O)N/N=C/c1ccc2c(c1)OCO2	2.6	0.0	-0.4	7.3	+	-7.8	i
Cc1ccc(C2NC(=O)c3c(sc4c3CCN(C)C4)N2)o1 (stereo unspecified)	-24.3	10.6	23.4	4.8	+	11.4	i
COc1cc(F)ccc1-c1cc(C(=O)Nc2ccc(NC(C)=O)cc2)[nH]n1	6.2	-1.2	29.7	7.0	+	2.5	+
O=C(OCC(=O)C12CC3CC(CC(C3)C1)C2)c1cnccn1	x	-0.1	-16.4	-3.1	i	-8.1	x
[O-][n+]1c2ccccc2cc2ccccc21	-1.5	4.2	6.5	3.3	+	1.8	x
Cc1ccc(S(=O)(=O)C(C#N)c2nc3ccccc3nc2N2CC(C)OC(C)C2)cc1C (stereo unspecified)	-7.5	-0.2	-5.6	3.5	x	0.0	x
Cc1ccc2c(c1)C(O)(C1COC(C)(C)CC1=O)C(=O)N2C (stereo unspecified)	1.9	0.1	-7.3	1.3	i	0.9	x
O=C(Nc1nnc(-c2cccs2)o1)c1cc(-c2ccccc2)nc2ccccc12	4.2	-0.5	-10.3	3.1	i	-2.5	x
CCc1ccc(S(=O)(=O)Nc2c(NC3CCCCC3)c3ccccc3oc2=O)cc1	-1.4	x	13.2	x	+	x	+
CCOc1ccccc1N1CCN(S(=O)(=O)c2ccc3c4c(cccc24)C(=O)N3)CC1	-5.4	-0.3	-8.2	-18.7	i	-1.6	x
CCn1c(=O)c(CCC(=O)NCC2CCCO2)c(C)c2c(C)nn(-c3ccccc3)c21 (stereo unspecified)	-5.2	0.5	-1.5	1.4	+	5.7	i
CCc1ccc2nc(N3CCN(C)CC3)c(C#N)cc2c1	-2.3	2.9	2.5	7.8	+	2.1	i
c1ccc2c(c1)c1c(c3ccccc32)CN2CCCC2C1 (stereo unspecified)	-3.3	1.1	-21.0	1.4	+	-3.8	i
O=C(CN1C(=O)CC(c2ccccc2)S(=O)(=O)c2ccccc21)N1CCCCC1 (stereo unspecified)	0.9	0.0	-8.5	-4.0	i	2.5	x
SMILES	MT1-MMP act inh	proKLK7 act	SKN-1 block	Tn6 DDE FP	Neddyl block	Tn7 DDE FP	Neddyl inh conf
COc1c(F)c(F)cc2c(=O)c(C(=O)O)cn(C3CC3)c12	-1.8	0.3	5.9	1.4	i	9.3	x
Cc1ccnc(SCC(=O)N2CCN(C(c3ccccc3)c3ccccc3)CC2)n1	-3.8	-0.3	6.4	-4.3	i	-10.8	x
CCOC(=O)c1ccc(NC(=O)C2(c3ccccc3)CCOCC2)cc1	-4.4	-0.1	6.3	1.1	i	4.5	x
O=C(CSc1nnc(C2CC2)n1C1CC1)c1ccc(F)cc1	-1.8	0.8	-7.6	8.3	i	2.2	x
Cc1cc(C)c2cc(CN(Cc3ccco3)C(=O)NCc3ccccc3)c(=O)[nH]c2c1	-0.4	-0.8	-22.3	-3.5	i	1.4	x
CCOC(=O)Cc1nc(N2CCN(CCN)CC2)c2c(C)c(C(=O)OCC)sc2n1	x	2.7	x	0.2	x	2.8	x
CCOc1ccc(C2NC(=O)c3ccccc3O2)cc1OC (stereo unspecified)	3.0	-4.6	-7.3	3.2	i	-0.7	x
COC(=O)C1=C(C)N=C2SC(C#N)=C(N)N2C1c1cc(OC)c(OC)c(OC)c1 (stereo unspecified)	-10.7	0.9	7.0	3.8	i	-10.4	x
CC(C)Cn1c2nc3ccccc3nc2c2c(=O)n(CCN3CCOCC3)cnc21	4.6	-1.0	-17.2	-4.6	+	3.1	i
COc1cccc(NC(=O)COc2ccccc2)c1	1.6	-0.5	-4.3	-6.2	i	-4.2	x
O=S(=O)(Nc1nc2ccccc2nc1Nc1ccc2c(c1)OCCO2)c1cccs1	-22.3	0.5	8.4	-13.2	+	-1.1	x
CC(=O)N1CCN(c2ccc(NC(=O)c3ccc(OCc4ccccc4)cc3)cc2)CC1	7.6	-1.5	10.8	-1.3	+	-1.5	i
CN(C(=O)COC(=O)c1ccccc1NC(=O)c1ccco1)C1CCS(=O)(=O)C1 (stereo unspecified)	-1.1	0.2	-0.9	0.6	i	-4.5	x
C=CCNc1ncnc2sc(SC)nc12	-3.1	-0.7	49.8*	-7.0	i	-2.0	x
CCCc1c(C(=O)N/N=C/c2ccc(OC)c(OCc3ccccc3)c2)nnn1-c1nonc1N	-1.1	-0.3	-1.4	-7.9	+	-7.1	i
Fc1ccc(-c2nc3ccc(Br)cn3c2Cc2ccccc2C(F)(F)F)cc1	-0.4	0.1	50.9*	-1.5	i	-4.8	x
Cc1cccc(-n2ncc3c(NC(C)C)ncnc32)c1	-1.4	-0.6	9.0	-2.7	+	-4.6	i
COc1ccc(C)cc1NC(=O)c1nn(-c2ccccc2)cc1OC	-6.1	-1.4	19.9	-7.2	+	-0.8	i
COc1ccc(OC)c(NC=C2C(=O)OC(C)(C)OC2=O)c1	-6.7	-2.0	7.2	4.2	i	-8.4	x
Clc1cccc(N/N=C/c2ccc(N3CCOCC3)s2)c1	6.4	0.3	-5.1	-4.5	+	0.9	i
